From ChEMBL document CHEMBL1124186, “Synthesis and evaluation of tylosin-related macrolides modified at the aldehyde function: a new series of orally effective antibiotics” (1988)
In brackets after ≈: the same amount, converted by molar mass.

Assays:
Staphylococcus aureus [1] = test: In vivo effective dose against experimental infections in mice Staphylococcus aureus X1 when administered orally; type: functional; details: po
Staphylococcus aureus [2] = test: In vitro antimicrobial activity against aerobic bacteria Staphylococcus aureus X400; type: functional
Streptococcus pyogenes [3] = test: In vivo effective dose against experimental infections in rodent caused by Streptococcus pyogenes C203 when administered orally; type: functional; details: po
[4] = system: Fusobacterium necrophorum; test: In vitro antimicrobial activity against anaerobic bacteria usobacterium necrophorum 6054A; type: functional
Streptococcus pneumoniae [5] = test: In vivo effective dose against experimental infections in mice Strep. pneumoniae park when administered orally; type: functional; details: po
Streptococcus [6] = test: In vitro antimicrobial activity against aerobic bacteria Streptococcus D 9960; type: functional
Streptococcus [7] = test: In vitro antimicrobial activity against aerobic bacteria Streptococcus G Kruder; type: functional; details: Streptococcus; read-out: MIC
Mus musculus [8] = test: Peripheral plasma levels in mice after oral administration of 100 mg/kg dose for 0.5 hr; type: functional, organism-based; set-up: dose 100 mg/kg
Method in brief: (§1)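 Mice were given the compound orally and sampled for peripheral plasma at each time point. Plasma was assayed microbiologically against Micrococcus luteus seeded in Antibiotic Medium 1. Inhibition zone sizes were read, and concentrations were calculated from each compound's own standard curve. Each value is the mean of five mice per time point.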

Streptococcus [9] = test: In vitro antimicrobial activity against aerobic bacteria Streptococcus B 8; type: functional
Chlamydia trachomatis = test: In vitro antimicrobial activity against chlamydia trachomatis.; type: functional
Staphylococcus aureus [10] = test: In vitro antimicrobial activity against aerobic bacteria Staphylococcus aureus 513E; type: functional
Streptococcus pneumoniae [11] = test: In vitro antimicrobial activity against Streptococcus pneumoniae; type: functional
Rattus norvegicus [12] = test: Peripheral plasma levels in rats after oral administration of 100 mg/kg dose for 2 hr; type: functional, organism-based; set-up: dose 100 mg/kg
Method in brief: (§2)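 Rats received 100 mg/kg orally and were sampled for peripheral plasma. Concentrations were measured by Micrococcus luteus agar-diffusion microbiological assay in Antibiotic Medium 1, with zone sizes converted using the standard curve for the appropriate compound. Each value is the average of three rats per time point.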

Mus musculus [13] = test: Peripheral plasma levels in mice after oral administration of 50 mg/kg dose for 2 hr; type: functional, organism-based; set-up: dose 50 mg/kg; method in brief: as §1
Clostridioides difficile = test: In vitro antimicrobial activity against anaerobic bacteria Clostridium difficile 2994; type: functional
Streptococcus pneumoniae [14] = test: In vivo effective dose against experimental infections in mice Strep. pneumoniae park when administered sc; type: functional
Staphylococcus aureus [15] = test: In vitro antimicrobial activity against aerobic bacteria Staphylococcus aureus V41; type: functional
Staphylococcus aureus [16] = test: In vitro antimicrobial activity against aerobic bacteria Staphylococcus aureus V135; type: functional
Streptococcus [17] = test: In vitro antimicrobial activity against aerobic bacteria Streptococcus D 2041; type: functional
Fusobacterium = test: In vitro antimicrobial activity against anaerobic bacteria fusobacterium symbiosum 1470; type: functional
Bacteroides fragilis [18] = test: In vitro antimicrobial activity against anaerobic bacteria bacteroides fragilis 1936B,; type: functional
[19] = system: Prevotella melaninogenica; test: In vitro antimicrobial activity against anaerobic bacteria bacteroides melaninogenicus 2736; type: functional
Staphylococcus aureus [20] = test: In vivo effective dose against experimental infections in mice Staphylococcus aureus X1 when administered sc; type: functional
Mus musculus [21] = test: Peripheral plasma levels in mice after oral administration of 50 mg/kg dose for 4 hr; type: functional, organism-based; set-up: dose 50 mg/kg; method in brief: as §1
Rattus norvegicus [22] = test: Peripheral plasma levels in rats after oral administration of 100 mg/kg dose for 0.25 hr; type: functional, organism-based; set-up: dose 100 mg/kg; method in brief: as §2
[23] = system: Peptoniphilus asaccharolyticus; test: In vitro antimicrobial activity against anaerobic bacteria peptococcus asaccharolyticus 1302; type: functional
Mus musculus [24] = test: Peripheral plasma levels in mice after oral administration of 50 mg/kg dose for 1 hr; type: functional, organism-based; set-up: dose 50 mg/kg; method in brief: as §1
Enterococcus faecium = test: In vitro antimicrobial activity against Streptococcus faecium X66; type: functional, streptococcus fae-cium
Haemophilus influenzae [25] = test: In vitro antimicrobial activity against Haemophilus influenzae.; type: functional
Streptococcus pyogenes [26] = test: In vivo effective dose against experimental infections in rodent caused by Streptococcus pyogenes C203 when administered sc; type: functional
Streptococcus sanguinis = test: In vitro antimicrobial activity against aerobic bacteria Streptococcus sanguis MX132; type: functional
Mus musculus [27] = test: Peripheral plasma levels in mice after oral administration of 50 mg/kg dose for 0.25 hr; type: functional, organism-based; set-up: dose 50 mg/kg; method in brief: as §1
[28] = system: Staphylococcus epidermidis; test: In vitro antimicrobial activity against aerobic bacteria Streptococcus epi 270; type: functional
[29] = system: Staphylococcus epidermidis; test: In vitro antimicrobial activity against aerobic bacteria Streptococcus epi 222; type: functional
[30] = system: Peptostreptococcus anaerobius; test: In vitro antimicrobial activity against anaerobic bacteria eubacterium peptostreptococcus anaerobius 1428,; type: functional
Clostridium perfringens = test: In vitro antimicrobial activity against anaerobic bacteria clostridium perfringens 81,; type: functional
Haemophilus influenzae [31] = test: In vitro antimicrobial activity against aerobic bacteria Haemophilus influenzae MX366,; type: functional
[32] = In vitro antimicrobial activity against anaerobic bacteria peptostreptococcus intermedius 1264; type: functional
[33] = system: Bacteroides thetaiotaomicron; test: In vitro antimicrobial activity against anaerobic bacteria bacteroides thetaiotaomicron 1438; type: functional
Streptococcus [34] = test: In vitro antimicrobial activity against aerobic bacteria Streptococcus B 5; type: functional
Bacteroides fragilis [35] = test: In vitro antimicrobial activity against anaerobic bacteria bacteroides fragilis 1877; type: functional
Rattus norvegicus [36] = test: Peripheral plasma levels in rats after oral administration of 100 mg/kg dose for 1 hr; type: functional, organism-based; set-up: dose 100 mg/kg; method in brief: as §2
Staphylococcus aureus [37] = test: In vitro antimicrobial activity against Staphylococcus aureus X1; type: functional
Staphylococcus aureus [38] = test: In vitro antimicrobial activity against aerobic bacteria Staphylococcus aureus V140,; type: functional
Streptococcus [39] = test: In vitro antimicrobial activity against aerobic bacteria Streptococcus D 8043; type: functional
Streptococcus pyogenes [40] = test: In vitro antimicrobial activity against Streptococcus pyogenes C203; type: functional
[41] = system: Prevotella melaninogenica; test: In vitro antimicrobial activity against anaerobic bacteria bacteroides melaninogenicus 1856,; type: functional
Rattus norvegicus [42] = test: Peripheral plasma levels in rats after oral administration of 100 mg/kg dose for 4 hr; type: functional, organism-based; set-up: dose 100 mg/kg; method in brief: as §2
Mus musculus [43] = test: Peripheral plasma levels in mice after oral administration of 100 mg/kg dose for 0.25 hr; type: functional, organism-based; set-up: dose 100 mg/kg; method in brief: as §1
Streptococcus pneumoniae [44] = test: In vitro antimicrobial activity against aerobic bacteria Streptococcus pneumoniae B1-438; type: functional, streptococcus pneum
Haemophilus influenzae [45] = test: In vitro antimicrobial activity against aerobic bacteria Haemophilus influenzae 76; type: functional
Eikenella corrodens = test: In vitro antimicrobial activity against anaerobic bacteria bacteroides corrodens 1874; type: functional
Phocaeicola vulgatus = test: In vitro antimicrobial activity against anaerobic bacteria bacteroides vulgatus 1211; type: functional
[46] = system: Staphylococcus epidermidis; test: In vitro antimicrobial activity against Staphylococcus epidermidis EPI1; type: functional
Collinsella aerofaciens = test: In vitro antimicrobial activity against anaerobic bacteria eubacterium aerofaciens 1235; type: functional
Cutibacterium acnes = test: In vitro antimicrobial activity against anaerobic bacteria propionibacterium acnes 79; type: functional
Streptococcus viridans = test: In vitro antimicrobial activity against aerobic bacteria Streptococcus viridans 9943; type: functional
Mus musculus [47] = test: Peripheral plasma levels in mice after oral administration of 100 mg/kg dose for 4 hr; type: functional, organism-based; set-up: dose 100 mg/kg; method in brief: as §1
Mus musculus [48] = test: Peripheral plasma levels in mice after oral administration of 100 mg/kg dose for 1 hr; type: functional, organism-based; set-up: dose 100 mg/kg; method in brief: as §1
Clostridium septicum = test: In vitro antimicrobial activity against anaerobic bacteria clostridium septicum 1128; type: functional
Mus musculus [49] = test: Peripheral plasma levels in mice after oral administration of 50 mg/kg dose for 0.5 hr; type: functional, organism-based; set-up: dose 50 mg/kg; method in brief: as §1
Bacteroides fragilis [50] = test: In vitro antimicrobial activity against anaerobic bacteria bacteroides fragilis 111; type: functional
Streptococcus [51] = test: In vitro antimicrobial activity against aerobic bacteria Streptococcus B 14; type: functional
Anaerococcus prevotii = test: In vitro antimicrobial activity against anaerobic bacteria peptococcus prevoti 1281; type: functional
Rattus norvegicus [52] = test: Peripheral plasma levels in rats after oral administration of 100 mg/kg dose for 0.5 hr; type: functional, organism-based; set-up: dose 100 mg/kg; method in brief: as §2
Streptococcus [53] = test: In vitro antimicrobial activity against aerobic bacteria Streptococcus C 24; type: functional
Mus musculus [54] = test: Peripheral plasma levels in mice after oral administration of 100 mg/kg dose for 2 hr; type: functional, organism-based; set-up: dose 100 mg/kg; method in brief: as §1

`CC[C@H]1C[C@@H](C)C(=O)/C=C/C(C)=C/[C@H](CO[C@@H]2O[C@H](C)[C@@H](O)[C@@H](OC)[C@H]2OC)[C@@H](CC)OC(=O)C[C@@H](O)[C@H](C)[C@H]1O[C@@H]1O[C@H](C)[C@@H](O)[C@H](N(C)C)[C@H]1O` showed an ED50 (Staphylococcus aureus [1]) of 10 mg/kg, an MIC (Staphylococcus aureus [2]) of 0.5 µg/mL (≈ 0.66 µM) and an ED50 (Streptococcus pyogenes [3]) of 7 mg/kg. It also gave an MIC [4] of 8 µg/mL (≈ 10.6 µM), an ED50 (Streptococcus pneumoniae [5]) of over 50 mg/kg and an MIC (Streptococcus [6]) of 16 µg/mL (≈ 21.1 µM). It also gave an MIC (Streptococcus [7]) of 64 µg/mL (≈ 84.4 µM), a Concentration (Mus musculus [8]) of 4.5 µg/mL and an MIC (Streptococcus [9]) of 8 µg/mL (≈ 10.6 µM). It also gave an MIC (Chlamydia trachomatis) of 0.5 µg/mL (≈ 0.66 µM), an MIC (Staphylococcus aureus [10]) of 0.25 µg/mL (≈ 0.33 µM) and an MIC (Streptococcus pneumoniae [11]) of 2 µg/mL (≈ 2.64 µM). The Concentration (Rattus norvegicus [12]) was 8.7 µg/mL, the Concentration (Mus musculus [13]) was 2.2 µg/mL and the MIC (Clostridioides difficile) was under 0.5 µg/mL. It also gave an ED50 (Streptococcus pneumoniae [14]) of over 20 mg/kg, an MIC (Staphylococcus aureus [15]) of 0.25 µg/mL (≈ 0.33 µM) and an MIC (Staphylococcus aureus [16]) of 0.25 µg/mL (≈ 0.33 µM). For the same compound, the MIC (Streptococcus [17]) was 8 µg/mL (≈ 10.6 µM), the MIC (Fusobacterium) was 2 µg/mL (≈ 2.64 µM) and the MIC (Bacteroides fragilis [18]) was 4 µg/mL (≈ 5.28 µM). The MIC [19] was 4 µg/mL (≈ 5.28 µM), the ED50 (Staphylococcus aureus [20]) was 2.2 mg/kg and the Concentration (Mus musculus [21]) was 0.9 µg/mL. For the same compound, the Concentration (Rattus norvegicus [22]) was 4.6 µg/mL, the MIC [23] was 2 µg/mL (≈ 2.64 µM) and the Concentration (Mus musculus [24]) was 2 µg/mL. The MIC (Enterococcus faecium) was 16 µg/mL (≈ 21.1 µM), the MIC (Haemophilus influenzae [25]) was 16 µg/mL (≈ 21.1 µM) and the ED50 (Streptococcus pyogenes [26]) was 4.3 mg/kg. It also gave an MIC (Streptococcus sanguinis) of 2 µg/mL (≈ 2.64 µM), a Concentration (Mus musculus [27]) of 0.9 µg/mL and an MIC [28] of over 128 µg/mL. It also gave an MIC [29] of 0.12 µg/mL (≈ 0.158 µM), an MIC [30] of under 0.5 µg/mL and an MIC (Clostridium perfringens) of 2 µg/mL (≈ 2.64 µM). It also gave an MIC (Haemophilus influenzae [31]) of 16 µg/mL (≈ 21.1 µM), an MIC [32] of 4 µg/mL (≈ 5.28 µM) and an MIC [33] of 4 µg/mL (≈ 5.28 µM). For the same compound, the MIC (Streptococcus [34]) was 8 µg/mL (≈ 10.6 µM), the MIC (Bacteroides fragilis [35]) was 4 µg/mL (≈ 5.28 µM) and the Concentration (Rattus norvegicus [36]) was 7.2 µg/mL. It also gave an MIC (Staphylococcus aureus [37]) of 0.25 µg/mL (≈ 0.33 µM), an MIC (Staphylococcus aureus [38]) of 0.5 µg/mL (≈ 0.66 µM) and an MIC (Streptococcus [39]) of 8 µg/mL (≈ 10.6 µM). For the same compound, the MIC (Streptococcus pyogenes [40]) was 0.5 µg/mL (≈ 0.66 µM), the MIC [41] was 1 µg/mL (≈ 1.32 µM) and the Concentration (Rattus norvegicus [42]) was 5.1 µg/mL. It also gave a Concentration (Mus musculus [43]) of 2.6 µg/mL, an MIC (Streptococcus pneumoniae [44]) of over 128 µg/mL and an MIC (Haemophilus influenzae [45]) of 16 µg/mL (≈ 21.1 µM). It also gave an MIC (Eikenella corrodens) of 4 µg/mL (≈ 5.28 µM), an MIC (Phocaeicola vulgatus) of 2 µg/mL (≈ 2.64 µM) and an MIC [46] of 0.25 µg/mL (≈ 0.33 µM). It also gave an MIC (Collinsella aerofaciens) of 2 µg/mL (≈ 2.64 µM), an MIC (Cutibacterium acnes) of 8 µg/mL (≈ 10.6 µM) and an MIC (Streptococcus viridans) of over 128 µg/mL. For the same compound, the Concentration (Mus musculus [47]) was 0.8 µg/mL, the Concentration (Mus musculus [48]) was 3.4 µg/mL and the MIC (Clostridium septicum) was under 0.5 µg/mL. The Concentration (Mus musculus [49]) was 0.5 µg/mL, the MIC (Bacteroides fragilis [50]) was 4 µg/mL (≈ 5.28 µM) and the MIC (Streptococcus [51]) was 16 µg/mL (≈ 21.1 µM). The MIC (Anaerococcus prevotii) was 2 µg/mL (≈ 2.64 µM), the Concentration (Rattus norvegicus [52]) was 7.4 µg/mL and the MIC (Streptococcus [53]) was 0.5 µg/mL (≈ 0.66 µM). For the same compound, the Concentration (Mus musculus [54]) was 2.3 µg/mL.
